Reference: ChEMBL document CHEMBL1136410, “Design, synthesis, and biological evaluation of angiogenesis inhibitors: aromatic enone and dienone analogues of curcumin” (2003)

Legend:
[1] = In vitro percent inhibition of […] murine endothelial cell proliferation garnered from C57BL/6 mice infected with ectotropic virus at 3 ug/mL; format: functional; conditions: Mus musculus
In short: (§1)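 SVR cells (C57BL/6 murine endothelial cells immortalized with SV40 large T and activated H-ras) plated at 10,000/well on gelatinized wells. Grown 24 h at 37 °C, 10% CO2, in 5% DMEM. Medium then replaced with fresh 5% DMEM containing 3 or 6 µg/mL compound (from 1 mg/mL DMSO stocks) for 72 h. Surviving trypsinized cells Coulter-counted; percent inhibition versus DMSO control.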

[2] = In vitro percent inhibition of […] murine endothelial cell proliferation garnered from C57BL/6 mice infected with ectotropic virus at 6 ug/mL; format: functional; conditions: Mus musculus; in short: as §1

Row | Structure (SMILES) | inhibition at 3 µg/mL [1] [%] | inhibition at 6 µg/mL [2] [%]
1 | Cc1ccc(C(=O)/C=C/c2c(Cl)cccc2Cl)cc1 | 98.2 | 98.1
2 | O=C(/C=C/c1c(Cl)cccc1Cl)c1ccccc1 | 92.9 | 97.5
3 | O=C(/C=C/c1ccccc1)c1ccc2ccccc2c1 | 92.2 | 94.7
4 | O=C(/C=C/c1ccccc1)/C=C/c1ccccc1 | 96.6 | 97.7
5 | O=C1/C(=C/c2ccccn2)CCC/C1=C\c1ccccn1 | 92.9 | 96.7
6 | O=C(/C=C/c1c(Cl)cccc1Cl)/C=C/c1c(Cl)cccc1Cl | 87.1 | 90.4
7 | O=C1/C(=C/c2ccccc2)CCC/C1=C\c1ccccc1 [2,6-DIBENZYLIDENECYCLOHEXANONE] | 94.4 | 97.7
8 | O=C(/C=C/c1ccccc1)c1ccccc1 [CHALCONE] | 92.8 | 94.4
9 | COc1cc(/C=C2\CCC/C(=C\c3ccc(O)c(OC)c3)C2=O)ccc1O [CYCLOVALONE] | 90.1 | 96
10 | O=C(/C=C/c1ccccn1)c1ccccc1 [WR-190433] | 89.1 | 96.9
